From the EternaBench riboswitch data

Test system: MS2 coat protein
Assay: apparent Kd, MS2 coat protein; higher = weaker binding; RNA-MaP array; FMN 200 µM where present
Method in brief: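 Binding was read on Illumina sequencing-chip clusters where stalled E. coli RNA polymerase had transcribed each design. A titration of SNAP-549-labelled MS2 coat protein began at 0.7 or 1.5 nM and doubled to 3 µM, once without ligand and once with constant ligand, in 100 mM Tris-HCl pH 7.5, 80 mM KCl, 4 mM MgCl2, BSA, DTT, yeast tRNA and Tween-20. The apparent Kd is the median of filtered per-cluster binding-curve fits, based on green signal normalised to red-channel RNA signal and control-cluster median Fmax.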

[1] = designed as: ON switch for flavin mononucleotide, no ligand
[2] = ligand present: flavin mononucleotide, designed as: ON switch for flavin mononucleotide
[3] = designed as: OFF switch for flavin mononucleotide, no ligand
[4] = ligand present: flavin mononucleotide, designed as: OFF switch for flavin mononucleotide

Sequence: CGCGAUGCGGUUGGCCCUGGGCGAGAGGAUAUGGGCAGCAGGACAUGAGGAUCACCCAUGUUCUCUCAGAAGGCUCGAGCAGGC
- apparent Kd [1]: 247 nM
- apparent Kd [2]: 24.5 nM

Sequence: CGCGCGUCGACAGGAUAUACAGAUUGGCUCCGGUACAUGAGGAUCACCCAUGUAGAAGGGUCACGCACGGAUAGUACAUUAUUA
- apparent Kd [3]: 8.44 nM
- apparent Kd [4]: 28 nM

Sequence: CGCUAAGAGAACGAUACGAAUAGACAUGAGGAUCACCCAUGUAGAAGGACAACGGAAUAAACGUUGUAGGAUAUACAUUUAGCG
- apparent Kd [3]: 17.4 nM
- apparent Kd [4]: 45.3 nM

Sequence: CGCUAAGAUGGGUCUAAUGGACCACAGGAUAUGCUUGUACAUGAGGAUCACCCAUGUAAUAUUGUGCAGAAGGGUGGAUUCGCG
- apparent Kd [1]: 66.5 nM
- apparent Kd [2]: 10.8 nM

Sequence: CGCUACGUUUCGUAGCAGCUAGGUGAGGAUAUUCAAUUUUUCACAUGAGGAUCACCCAUGUAUGUGAAGAAGGCGCCUAGAAAC
- apparent Kd [1]: 10.8 nM
- apparent Kd [2]: 4.81 nM

Sequence: CGCUGUCACGCAGGAUAUGCAUUGGAUUACAAUGCAGAAGGGCGAUUACAUGAGGAUCACCCAUGUGUUGACAGUGAAGAAGAG
- apparent Kd [1]: 1240 nM
- apparent Kd [2]: 80.6 nM

Sequence: CGCUGUCACGCAGGAUAUGCAUUGGAUUCCAAUGCAGAAGGGCGAUUACAUGAGGAUCACCCAUGUGCUGACAGUGAAGAAGAG
- apparent Kd [1]: 1300 nM
- apparent Kd [2]: 65.9 nM

Sequence: CGCUGUCAUGCAGGAUAUGCAUUGGAUUACAAUGCAGAAGGGCGAUUACAUGAGGAUCACCCAUGUGUAGACAGUGAAGAAGAC
- apparent Kd [1]: 167 nM
- apparent Kd [2]: 11.9 nM

Sequence: CGCUGUCUCGCAGGAUAUGCAUUGGAUUACAAUGCAGAAGGGCGAUUACAUGAGGAUCACCCAUGUGUUGACAGUGAAGAAGAG
- apparent Kd [1]: 114 nM
- apparent Kd [2]: 21.6 nM

Sequence: CGGCCCGAUCGAGGAUAUAAGUCUAGGACAUGAGGAUCACCCAUGUAUGUCUUAGAAGGCGAUCGGGCCAGCCUGUUACAGGCA
- apparent Kd [1]: 28.5 nM
- apparent Kd [2]: 6.43 nM

Sequence: CGGGAGUCAGGAUAUACGAACAUGUCGCCAGAUGUCAAGGUACAUGAGGAUCACCCAUGUAGAAGGGAGGAGGG
- apparent Kd [3]: 60.5 nM
- apparent Kd [4]: 32.7 nM

Sequence: CGGGAUCCGAAGGGCGAAAGCCCACAUGAGGAUCACCCAUGUAGAAGGCGGGCCGCAACGCGGCCCGAGGAUAUACAGGAUCCA
- apparent Kd [3]: 17.9 nM
- apparent Kd [4]: 37 nM

Sequence: CGGGUCUGAGGAUAUCCAUCUUCAUACAUGAGGAUCACCCAUGUUUACCUUUGGGUUUCUGGAGAAGGCAGUUUUC
- apparent Kd [3]: 48.3 nM
- apparent Kd [4]: 73 nM

Sequence: CGGUAAACCACAGGAUAUGGCUAGUAUAACUAGCCAGAAGGGUGGUCGAAACCAUGUAAAUACAUGAGGAUCACCCAUGUAUCC
- apparent Kd [1]: 496 nM
- apparent Kd [2]: 47.6 nM

Sequence: CGGUAUCGACAGAAGGACGUAGCACAUGAGGAUCACCCAUGUCCGUAAUGUAGGAUAUGUACGGCCGAUCUCACGCAACACUAA
- apparent Kd [1]: 37.1 nM
- apparent Kd [2]: 13 nM

Sequence: CGGUGCUGAGGAUAUACAUGAGGAUCACCCAUGUGUGCCAGCUAGAAGACUGGCACUUGUAGAAGGCAGUACUG
- apparent Kd [3]: 11.4 nM
- apparent Kd [4]: 20.5 nM

Sequence: CGUCCACAUGAGGAUCACCCAUGUGAGGAUAUCCAUACCCACAACCAAUACACAUUAUGGAGAAGGCACACACA
- apparent Kd [3]: 20.2 nM
- apparent Kd [4]: 19.9 nM

Sequence: CGUCGAAAUGUAGGAUAUCUGCACGAUUAGUGCAGAGAAGGACAUGAGGAUCACCCAUGUAGAUCACGACGAAUUAAUUUAAUU
- apparent Kd [3]: 60.7 nM
- apparent Kd [4]: 480 nM

Sequence: CGUCUGUGAGGAUAUGGUAUCGUUUACAUGAGGAUCACCCAUGUUUCAUGGGACUAGAGACUAGAAGGUACUGACG
- apparent Kd [3]: 1310 nM
- apparent Kd [4]: 870 nM

Sequence: CGUGAAGGCUGGCCGAUAUAGUCGAGAAGGGUCCACAUGAGGAUCACCCAUGUGAGCCUUGGUGGACAGGAUAUCGAUGGCCGU
- apparent Kd [3]: 46.7 nM
- apparent Kd [4]: 15.2 nM

Sequence: CGUGACGACAUAGGAUAUUGUUACAUGAGGAUCACCCAUGUCAACCAUUUAUCUCAAAUUGUUGACAAGAAGGAUGUGGUCACG
- apparent Kd [1]: 32.6 nM
- apparent Kd [2]: 11.6 nM

Sequence: CGUGCGUAUGUGAGGAUAUGCUGGUCCUUGGAUCGGCAGAAGGCACAUGAGGAUCACCCAUGUGGUGUCGUGCA
- apparent Kd [3]: 376 nM
- apparent Kd [4]: 30.3 nM

Sequence: CGUGCGUAUGUGAGGAUAUGCUGGUCCUUGGCUCGGCAGAAGGCACAUGAGGAUCACCCAUGUGGUGUCGUACC
- apparent Kd [3]: 21.9 nM
- apparent Kd [4]: 58.6 nM

Sequence: CGUGCGUCGACAGGAUAUACAGAUUGGCUCCGGUACAUGAGGAUCACCCAUGUAGAAGGGUCACGCACAGUUAGUUCGUUAUUA
- apparent Kd [3]: 8.52 nM
- apparent Kd [4]: 37.9 nM

Sequence: CGUGCGUCGACAGGAUAUACAGAUUGGCUCCGGUACAUGAGGAUCACCCAUGUAGAAGGGUCACGCACGGAUAGUUCGAUAUUA
- apparent Kd [3]: 9.36 nM
- apparent Kd [4]: 43.1 nM

Sequence: CGUGCUAUGUAGAAGGCAGAUCUGAUUCAGAUCUGAGGAUAUACAUGAGGAUCACCCAUGUUAUGCACCAGCACGAGAGUGCAA
- apparent Kd [3]: 6.31 nM
- apparent Kd [4]: 10.5 nM

Sequence: CGUGGACUAGGAUAUUUACGAGGCUACAUGAGGAUCACCCAUGUGUUCUCGAGUACCAUGAAAGAAGGAGUAGCGA
- apparent Kd [3]: 12.6 nM
- apparent Kd [4]: 14 nM

Sequence: CGUUAUGAUAGAGGAUAUGUAAUACAUGAGGAUCACCCAUGUCACAUGGACAUUGUUUCUAAUUUACAGAAGGCUAUCCUUUCG
- apparent Kd [3]: 20.3 nM
- apparent Kd [4]: 16.3 nM

Sequence: CGUUCACAUGAGGAUCACCCAUGUCAGAUUUGGUCAGGAUAUGGUCUGCUUCCGCUAUUGCCAGAAGGGACUUUUG
- apparent Kd [1]: 28.9 nM
- apparent Kd [2]: 22.7 nM

Sequence: CGUUGACAUGAGGAUCACCCAUGUCAGAUCUGGUCAGGAUAUGGUGUGGUUUGGCUAUUGCCAGAAGGGACGUCUG
- apparent Kd [1]: 43.1 nM
- apparent Kd [2]: 46.8 nM

Sequence: CUAAAACAUGAGGAUCACCCAUGUCAACAAAGUCGAGGAUAUGGGCAAAUAAAAUAAGAACCAGAAGGCGAAUAAC
- apparent Kd [1]: 409 nM
- apparent Kd [2]: 36.2 nM

Sequence: CUAAAUCAUGUAGGAUAUGCGUGGCGAAGCUAUGCAGAAGGACAUGAGGAUCACCCAUGUCAAAAUUUCUGCGUACAGACGGAA
- apparent Kd [3]: 15.5 nM
- apparent Kd [4]: 30.7 nM

Sequence: CUAAAUCAUGUAGGAUAUGCGUGGCGAAGCUAUGCAGAAGGACAUGAGGAUCACCCAUGUCUUUCUGUCUGCGUACAGACGGAA
- apparent Kd [3]: 23.5 nM
- apparent Kd [4]: 135 nM

Sequence: CUACCUUAUGAGAAGGCGGUCAUGAAACAUGAUCGAGGAUAUCAUGUAAACAUGAGGAUCACCCAUGUAUGGGUAUUAUGGUAU
- apparent Kd [1]: 146 nM
- apparent Kd [2]: 26.4 nM

Sequence: CUAUAUAAUACCUCAUGUACAUGAGGAUCACCCAUGUUAACUUAGGAUAUAUUUAUAUUAAUAAAGUAGAAGGAAGUACUAUUU
- apparent Kd [3]: 23.3 nM
- apparent Kd [4]: 19.4 nM

Sequence: CUAUCGCAAGGAUAUACAUGAGGAUCACCCAUGUGGAAGAAUGGCCCAAAUCUAACAUGUAGAAGGUGCUAAAA
- apparent Kd [3]: 40.6 nM
- apparent Kd [4]: 64.9 nM

Sequence: CUAUGCGGAAUAGGAUAUUCGAUCAUGAGGAUAGAAGAAGGGUUACAUGAGGAUCACCCAUGUAUGCACAUGAGGAUCCCUUAG
- apparent Kd [3]: 221 nM
- apparent Kd [4]: 243 nM

Sequence: CUAUUACGAGGAUAUGAUUUAAAUAACAUGAGGAUCACCCAUGUUUUUACGUUAUUAUGUUUAGAAGGCGUAUUGU
- apparent Kd [3]: 50.1 nM
- apparent Kd [4]: 31.4 nM

Sequence: CUAUUGUGAGGAUAUCAGUAGUAGAACAAUAGUACUACUACUGAGAAGGCACAUGAGGAUCACCCAUGUUCCUC
- apparent Kd [3]: 61.1 nM
- apparent Kd [4]: 406 nM

Sequence: CUCAAGUGAGGAUAUCAGUAGUAAAAAAAUAAAAUUACUACUGAGAAGGCACAUGAGGAUCACCCAUGUGACUU
- apparent Kd [3]: 26.5 nM
- apparent Kd [4]: 23.5 nM

Sequence: CUCAGCUCGUGAGGAUAUACAACACUGCUUCGGCAGUGUAUUAAGAUCACAUGAGGAUCACCCAUGUAGAAGGCACGAGCUGAU
- apparent Kd [3]: 14.3 nM
- apparent Kd [4]: 246 nM

Sequence: CUCAUUAACAUGAGGAUCACCCAUGUUGGCCAGUCUCACACCAGAAGGCCCGUUGAGCACAGCAGGGAGGAUAUGGGUGACAUA
- apparent Kd [1]: 309 nM
- apparent Kd [2]: 211 nM

Sequence: CUCCUGCGAGGAUAUACAUAGUGACGUCUGUUUGGUCUUAAACAUGAGGAUCACCCAUGUAGAAGGUGCGUCAC
- apparent Kd [3]: 17.5 nM
- apparent Kd [4]: 16.9 nM

Sequence: CUCGUCUGGAAACGGAGCGGCCAACAUGAGGAUCACCCAUGUGAGGAUAUGCCUACUAAAAGUAGGCAGAAGGCGCAAUUGGCA
- apparent Kd [3]: 20.3 nM
- apparent Kd [4]: 36 nM

Sequence: CUCUACAUAGGAUAUACAUGAGGAUCACCCAUGUAUGUUUCGACAUGCGUUUACCUCGGUAGAAGGAUGUAGUA
- apparent Kd [3]: 68.2 nM
- apparent Kd [4]: 185 nM

Sequence: CUCUAGUGAGGAUAUCAGUAGUAAAAAAAUAAAAUUACUACUGAGAAGGCACAUGAGGAUCACCCAUGUCUUUC
- apparent Kd [3]: 87.1 nM
- apparent Kd [4]: 46.5 nM

Sequence: CUCUAUCAUGUAGGAUAUGCGUGUCGAAGCUAUGCAGAAGGACAUGAGGAUCACCCAUGUCUUACUGUCUGCGGACGGACAGGG
- apparent Kd [3]: 22.4 nM
- apparent Kd [4]: 53.9 nM

Sequence: CUCUUGUUAGGAUAUCAAACCAGUGACGGAACCACUGGAAGUGAGAAGGGACAUGAGGAUCACCCAUGUAAGAA
- apparent Kd [3]: 55.6 nM
- apparent Kd [4]: 113 nM

Sequence: CUGAAUCUAGGAUAUUGUACUGCUGACAUGAGGAUCACCCAUGUAUGUUAACUCGGCCGUCGAGAAGGAGAACAUA
- apparent Kd [3]: 36.1 nM
- apparent Kd [4]: 27.6 nM

Sequence: CUGACAGUGUAGCGCGUCUAGCCAGAGGAUAUCCACAUGAGGAUCACCCAUGUCAUGUCCUCGCGGGAGAAGGCUGGCUUGGCG
- apparent Kd [3]: 204 nM
- apparent Kd [4]: 54.3 nM

Sequence: CUGAGCUUAGGAUAUACGUGUUGAUCUGAUCUCGACCUAUUACAUGAGGAUCACCCAUGUAGAAGGGAGCCGGA
- apparent Kd [3]: 17.6 nM
- apparent Kd [4]: 19.3 nM

Sequence: CUGAGGUAAGGAUAUAGGAGAGAAGAUAAGGUAUGAGAGUUCUAGAAGGUACAUGAGGAUCACCCAUGUUAGGG
- apparent Kd [3]: 477 nM
- apparent Kd [4]: 235 nM

Sequence: CUGAUGUGAGGAUAUCAACGCCAUGUCUUUGACAUGGCGCAUGAGAAGGCACAUGAGGAUCACCCAUGUUCUUC
- apparent Kd [3]: 36 nM
- apparent Kd [4]: 640 nM

Sequence: CUGAUGUUAGGAUAUCAGGCACCCGCCACUGGCAGGGCGCAUGAGAAGGGACAUGAGGAUCACCCAUGUAGUAA
- apparent Kd [3]: 25.2 nM
- apparent Kd [4]: 60.1 nM

Sequence: CUGCCUACAUGAGGAUCACCCAUGUCUGGCGAAAGAGUUCAGUAGGAUAUGAGAUUGGGUAAUCAUCAGAAGGGCUGGCAAAAG
- apparent Kd [1]: 37.5 nM
- apparent Kd [2]: 14.2 nM
